From PMC3078945 (Clinical cancer research : an official journal of the …, 2011)
“Also recorded” adds a separate entry of the source. Like-named read-outs stand apart in the source and are kept apart here.

How the values were obtained:
[1] = Safingol plasma pharmacokinetics in the phase I trial; format: in vivo, human; details: for dose dependence of safingol PK parameters (Cmax, AUC): safingol 60–930 mg/m^2
Summary of the method: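 Safingol was an egg-phospholipid/dextrose/lactic acid emulsion diluted to 1 mg/ml in saline and infused IV over 60–120 min at 60–930 mg/m2. […] Assay was HPLC-MS/MS with non-compartmental analysis.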

[2] = test system: sphingosine-1-phophate (S1P) levels; assay: Pharmacodynamics: plasma S1P levels after safingol; format: in vivo, human; details: for effect on S1P in plasma: across dose cohorts
Summary of the method: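 Levels 1 h and 4 h after safingol were normalized to pre-treatment levels, with patients grouped by dose cohort. Values are cohort means with standard error.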

[3] = test system: advanced solid tumors; assay: Antitumor activity; format: in vivo, human
[4] = test system: patients with advanced solid tumors; details: for AST/ALT G2 (number of patients) / Fatigue G4 (number of patients) / Hyponatremia G2 (number of patients) / Hyponatremia G3 (number of patients) / Hyponatremia G4 (number of patients) / Lymphopenia G2 (number of patients) / Lymphopenia G3 (number of patients) / Lymphopenia G4 (number of patients) / Nausea/vomiting G2 (number of patients) / Nausea/vomiting G3 (number of patients): cycle 1
[5] = target: sphingosine kinase 1 (SphK); details: cited from earlier work
[6] = target: Protein Kinase C; details: PKC; cited from earlier work
[7] = test system: patients; details: cited from earlier work
[8] = cited from earlier work
[9] = test system: solid tumor cells; details: safingol alone; cited from earlier work
[10] = cited from earlier work; remark: listed apart in the source
[11] = test system: xenograft; details: cited from earlier work
[12] = test system: mice; details: mouse, in vivo; cited from earlier work
[13] = cohorts 8–10, safingol 750–930 mg/m^2
[14] = safingol + cisplatin, 6 patients
[15] = safingol + cisplatin, 37 patients evaluable
[16] = cohort 1 (safingol 60, cisplatin 75 mg/m^2), N=4
[17] = cohort 2 (safingol 120, cisplatin 75 mg/m^2), N=3
[18] = cohort 3 (safingol 240, cisplatin 75 mg/m^2), N=3
[19] = cohort 4 (safingol 240, cisplatin 60 mg/m^2), N=6
[20] = cohort 5 (safingol 360, cisplatin 60 mg/m^2), N=3
[21] = cohort 6 (safingol 480, cisplatin 60 mg/m^2), N=3
[22] = cohort 7 (safingol 600, cisplatin 60 mg/m^2), N=3
[23] = cohort 8 (safingol 750, cisplatin 60 mg/m^2), N=6
[24] = cohort 9 (safingol 930, cisplatin 60 mg/m^2), N=6
[25] = cohort 10 (safingol 840, cisplatin 60 mg/m^2), N=6

## CCCCCCCCCCCCCCC[C@H](O)[C@@H](N)CO [Safingol, (2S,3S)-2-amino-1,3-octadecanediol]
[1]; cohorts 1–7, listed as S
  pharmacokinetic interaction of safingol with cisplatin (day 1 vs day 8): no significant interaction
[1]; [13]
  duration of safingol concentration over 20 µM: < 1 h
  time safingol levels of at least 5 µM persist after treatment: at least 4 hours
[1]; human, plasma, intravenous, Mean day 1 safingol AUC, safingol 600 – 930 mg/m^2
  AUC: 102 to 110 µM·h
[1]; human, plasma, intravenous, Mean day 1 safingol Cmax, safingol 600 – 930 mg/m^2
  Cmax: 23900 to 26800 nM
[1]; on average
  increase in AUC per 100 mg/m^2 increase in safingol dose: 10 µM·h
  increase in Cmax per 100 mg/m^2 increase in safingol dose: 3000 nM
[1]
  dose dependence of safingol PK parameters (Cmax, AUC): increased in a linear and dose-proportional manner; also recorded: increased linearly with dose
[1]; listed as S
  dose dependence of safingol PK parameters (Cmax, AUC): linear throughout the dose range
[2]
  effect on S1P in plasma: dose-dependent decreases; also recorded: significant decreases
[2]; listed as S
  effect on S1P in plasma: dose-dependent reduction
[2]; safingol 930 mg/m^2, p = 0.001
  time dependence of S1P levels: lower 4 hours post-treatment than at 1 hour post-treatment
[2]; safingol doses of over 750 mg/m^2, p < 0.001
  decrease of S1P levels relative to pre-treatment: about half
[3]; other patient with adrenal cortical cancer
  duration of stable disease: 7.2 m
[3]; [14]
  average duration of stable disease: 3.3 m
  range of duration of stable disease: 1.8 – 7.2 m
[3]; safingol + cisplatin, 6 patients, listed as S
  average duration of stable disease: 3.3 months
[3]; [15]
  best response: stable disease
  number of patients with stable disease: 6
[4]; MTD cohort
  upper limit of the 95% posterior interval of DLT rate: 40%
[4]; cohort 10, 1/6
  DLT rate for the MTD cohort: 17%
[4]; current study, careful monitoring
  hemolysis: no hemolysis was observed in any patient
[4]; [16]
  AST/ALT G2 (number of patients): 0
  Fatigue G4 (number of patients): 0
  Hyponatremia G2 (number of patients): 0
  Hyponatremia G3 (number of patients): 1
  Hyponatremia G4 (number of patients): 0
  Lymphopenia G2 (number of patients): 0
  Lymphopenia G3 (number of patients): 1
  Lymphopenia G4 (number of patients): 0
  Nausea/vomiting G2 (number of patients): 0
  Nausea/vomiting G3 (number of patients): 0
[4]; [17]
  AST/ALT G2 (number of patients): 0
  Fatigue G4 (number of patients): 0
  Hyponatremia G2 (number of patients): 0
  Hyponatremia G3 (number of patients): 0
  Hyponatremia G4 (number of patients): 0
  Lymphopenia G2 (number of patients): 0
  Lymphopenia G3 (number of patients): 1
  Lymphopenia G4 (number of patients): 0
  Nausea/vomiting G2 (number of patients): 1
  Nausea/vomiting G3 (number of patients): 0
[4]; [18]
  AST/ALT G2 (number of patients): 0
  Fatigue G4 (number of patients): 0
  Hyponatremia G2 (number of patients): 0
  Hyponatremia G3 (number of patients): 1
  Hyponatremia G4 (number of patients): 0
  Lymphopenia G2 (number of patients): 0
  Lymphopenia G3 (number of patients): 0
  Lymphopenia G4 (number of patients): 0
  Nausea/vomiting G2 (number of patients): 3
  Nausea/vomiting G3 (number of patients): 0
[4]; [19]
  AST/ALT G2 (number of patients): 1
  Fatigue G4 (number of patients): 0
  Hyponatremia G2 (number of patients): 0
  Hyponatremia G3 (number of patients): 0
  Hyponatremia G4 (number of patients): 0
  Lymphopenia G2 (number of patients): 0
  Lymphopenia G3 (number of patients): 3
  Lymphopenia G4 (number of patients): 0
  Nausea/vomiting G2 (number of patients): 0
  Nausea/vomiting G3 (number of patients): 0
[4]; [20]
  AST/ALT G2 (number of patients): 1
  Fatigue G4 (number of patients): 0
  Hyponatremia G2 (number of patients): 0
  Hyponatremia G3 (number of patients): 0
  Hyponatremia G4 (number of patients): 0
  Lymphopenia G2 (number of patients): 0
  Lymphopenia G3 (number of patients): 1
  Lymphopenia G4 (number of patients): 0
  Nausea/vomiting G2 (number of patients): 0
  Nausea/vomiting G3 (number of patients): 0
[4]; [21]
  AST/ALT G2 (number of patients): 0
  Fatigue G4 (number of patients): 0
  Hyponatremia G2 (number of patients): 0
  Hyponatremia G3 (number of patients): 0
  Hyponatremia G4 (number of patients): 0
  Lymphopenia G2 (number of patients): 0
  Lymphopenia G3 (number of patients): 0
  Lymphopenia G4 (number of patients): 0
  Nausea/vomiting G2 (number of patients): 0
  Nausea/vomiting G3 (number of patients): 0
[4]; [22]
  AST/ALT G2 (number of patients): 0
  Fatigue G4 (number of patients): 0
  Hyponatremia G2 (number of patients): 0
  Hyponatremia G3 (number of patients): 0
  Hyponatremia G4 (number of patients): 0
  Lymphopenia G2 (number of patients): 0
  Lymphopenia G3 (number of patients): 0
  Lymphopenia G4 (number of patients): 0
  Nausea/vomiting G2 (number of patients): 0
  Nausea/vomiting G3 (number of patients): 0
[4]; [23]
  AST/ALT G2 (number of patients): 1
  Fatigue G4 (number of patients): 0
  Hyponatremia G2 (number of patients): 0
  Hyponatremia G3 (number of patients): 0
  Hyponatremia G4 (number of patients): 0
  Lymphopenia G2 (number of patients): 0
  Lymphopenia G3 (number of patients): 0
  Lymphopenia G4 (number of patients): 0
  Nausea/vomiting G2 (number of patients): 0
  Nausea/vomiting G3 (number of patients): 0
[4]; [24]
  AST/ALT G2 (number of patients): 1
  Fatigue G4 (number of patients): 0
  Hyponatremia G2 (number of patients): 0
  Hyponatremia G3 (number of patients): 1
  Hyponatremia G4 (number of patients): 0
  Lymphopenia G2 (number of patients): 0
  Lymphopenia G3 (number of patients): 2
  Lymphopenia G4 (number of patients): 0
  Nausea/vomiting G2 (number of patients): 0
  Nausea/vomiting G3 (number of patients): 0
[4]; [25]
  AST/ALT G2 (number of patients): 0
  Fatigue G4 (number of patients): 0
  Hyponatremia G2 (number of patients): 0
  Hyponatremia G3 (number of patients): 2
  Hyponatremia G4 (number of patients): 0
  Lymphopenia G2 (number of patients): 0
  Lymphopenia G3 (number of patients): 0
  Lymphopenia G4 (number of patients): 0
  Nausea/vomiting G2 (number of patients): 1
  Nausea/vomiting G3 (number of patients): 0
[4]; exceeded the MTD
  maximum administered dose: 930 mg/m^2
[4]; in combination with cisplatin
  DLT from safingol (principal DLT): hepatic enzyme elevation
[4]; in vivo
  overall tolerability of the drug combination: well tolerated with no major increase in toxicities over those of cisplatin alone
[4]; safingol over 120 min with cisplatin 60 mg/m^2, every 3 weeks
  maximum tolerated dose (MTD): 840 mg/m^2
[4]; with cisplatin 60 mg/m^2, every 3 weeks
  recommended phase 2 dose: 840 mg/m^2
[5]; SphK
  Ki: 5 µM
[5]; competitive inhibitor of SphK
  Ki: ~5 µM
[6]
  Ki: 33 µM
[7]; phase I study with doxorubicin
  safingol-associated toxicity: a single episode of grade 1 hemolysis
[7]; safingol doses not exceeding 120 mg/m^2 with doxorubicin
  hepatic toxicity: no hepatic toxicity was observed
[7]; safingol up to 120 mg/m^2 every three weeks with doxorubicin
  dose-limiting toxicity: no dose-limiting toxicity observed
[8]; phase I study with doxorubicin
  pharmacokinetic interaction with doxorubicin: No significant pharmacokinetic interaction
[8]; read-out: mean Cmax, safingol 60 mg/m^2, study of safingol and doxorubicin
  Cmax: 1300 nM
[9]
  cell death mechanism: induces cell death by autophagy
[10]
  effect on in vitro antitumor effect of doxorubicin, cisplatin and mitomycin C: increases the in vitro antitumor effect
[11]
  effect on antitumor activity of cisplatin in xenografts: can increase the antitumor activity of cisplatin without increasing toxicity
[12]
  hepatic toxicity in mice: increases in ALT and histological changes consistent with hepatocyte autophagy
